No end group written: not given here.
Assays:
WW2 domain of WWOX = assay: ITC binding of WW1 domain of WWOX to WW2 domain and vice versa; design: species or system human
WW1 domain of WWOX = target: T1, WW1 domain of WWOX (Homo sapiens, UniProt Q9NZC7); assay: ITC binding of ErbB4 PPXY peptides to WW1 domain of WWOX
T1 sequence (Q9NZC7 16-50 limits assumed): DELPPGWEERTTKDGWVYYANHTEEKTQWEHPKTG
Summary of the method: (§1)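 His-tagged human WWOX constructs: WW1 (residues 16–50), WW1–WW2 tandem (16–91), and WW2 (57–91) carrying Y85W. Expressed in E. coli BL21*(DE3) and purified by Ni-NTA then SEC. 12-mer ErbB4 peptides (4 mM in syringe) injected 25× into 40–60 μM protein at 25 °C. Buffer: 50mM sodium phosphate, 100mM NaCl, 1mM EDTA, 5mM β-mercaptoethanol, pH 7.0. Buffer-titration heats subtracted. One-site fit with stoichiometry fixed at 1 gives Kd and ΔH. At least 3 repeats, SD.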

WW2W domain of WWOX = WW2W domain of WWOX (Homo sapiens, UniProt Q9NZC7, Y85W); assay: ITC binding of ErbB4 PPXY peptides to WW2W; details: for ΔH: Table 3, pH 7.0, 25°C, mean ± SD, at least three measurements
Summary of the method: as §1

[1] = target: T2, WW1–WW2 tandem module of WWOX (Homo sapiens, UniProt Q9NZC7); assay: ITC binding of ErbB4 PPXY peptides to WW1–WW2 tandem module of WWOX; details: Table 4, pH 7.0, 25°C, mean ± SD, at least three measurements
T2 sequence (Q9NZC7 16-91): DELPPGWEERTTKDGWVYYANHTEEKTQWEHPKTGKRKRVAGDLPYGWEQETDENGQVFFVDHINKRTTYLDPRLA
Summary of the method: as §1

WW2W domain of WWOX, sequence (Q9NZC7 57-91 Y85W limits assumed): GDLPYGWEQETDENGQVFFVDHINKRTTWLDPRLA

Substance | binding between the two WW domains (WW2 domain of WWOX) | affinity of binding to WW1 domain (in words) (WW1 domain of WWOX) | ΔH (WW2W domain of WWOX) [kcal/mol] | ΔH [1] [kcal/mol] | affinity for WW2W domain relative to binding of WW1 domain (WW2W domain of WWOX; Tables 1 and 3 compared) | enthalpy released relative to the PY3_WT peptide (WW1 domain of WWOX; ΔH of mutant versus PY3_WT)
WW1: WW1 domain (residues 16–50) of human WWOX, recombinant with N-terminal His-tag ({His‑tag}-DELPPGWEERTTKDGWVYYANHTEEKTQWEHPKTG) | no observable binding | – | – | – | – | –
H-FNIPPPIYTSRA-OH [ErbB4_PY1] | – | in the order of hundreds of micromolar | -4.74 ± 0.52 | -7.25 ± 0.88 | – | –
H-TVLPPPPYRHRN-OH [ErbB4_PY3] | – | – | -4.15 ± 0.28 | -5.00 ± 0.30 | more than two-fold stronger | –
H-TVLPPPPYRARN-OH [PY3_A+5] | – | – | – | – | – | more than −5 kcal/mol
H-GHSPPPAYTPMS-OH [ErbB4_PY2] | – | in the order of hundreds of micromolar | -8.08 ± 1.09 | -4.88 ± 0.28 | – | –
